Test results taken from PMC6911349 (Drug Design, Development and Therapy, 2019).
Converted amounts (≈) assume the structure as drawn. Counter-ions that a name gives are not always drawn. Like-named read-outs stand apart in the source and are kept apart here. Blank lines part the entries; values can stand above or below the compound they belong to.

How the values were obtained:
α-glucosidase = α-glucosidase (Saccharomyces cerevisiae, UniProt P53341); assay: α-Glucosidase inhibition chromogenic assay; format: biochemical
α-glucosidase, sequence (P53341 whole entry): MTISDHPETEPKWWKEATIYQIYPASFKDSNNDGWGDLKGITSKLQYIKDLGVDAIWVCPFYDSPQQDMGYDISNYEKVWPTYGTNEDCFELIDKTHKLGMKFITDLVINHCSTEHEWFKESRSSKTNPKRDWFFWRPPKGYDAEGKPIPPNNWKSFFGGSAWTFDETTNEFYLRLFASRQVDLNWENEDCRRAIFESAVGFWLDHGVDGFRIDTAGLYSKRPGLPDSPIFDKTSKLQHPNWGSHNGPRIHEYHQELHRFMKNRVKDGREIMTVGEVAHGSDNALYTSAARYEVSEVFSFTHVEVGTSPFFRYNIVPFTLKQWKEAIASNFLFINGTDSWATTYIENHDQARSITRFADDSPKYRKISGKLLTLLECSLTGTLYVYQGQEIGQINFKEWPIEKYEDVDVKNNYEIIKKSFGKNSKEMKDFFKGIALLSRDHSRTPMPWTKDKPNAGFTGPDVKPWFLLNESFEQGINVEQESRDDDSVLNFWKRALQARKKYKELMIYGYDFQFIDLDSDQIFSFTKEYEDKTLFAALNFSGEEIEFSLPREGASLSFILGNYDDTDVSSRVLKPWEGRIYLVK

ABTS anti-radicals study = assay: ABTS anti-radicals study
Procedure, shortened: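 ABTS (7 mM) combined with […] and held in the dark at 25 °C for 12–16 h to form radicals. Diluted in 0.01 M phosphate buffer, pH 7.4, to A734 of 0.70. 300 µL test compound solution added to 3.0 mL radical solution; decrease in absorbance recorded. Ascorbic acid as reference.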

H2O2 anti-radicals study = assay: H2O2 anti-radicals study
Procedure, shortened: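 2 mM H2O2 in 50 mM phosphate buffer, pH 7.4, mixed with 0.1 mL test compound at various concentrations. Absorbance at 230 nm read against blank after 10 min; H2O2 scavenging calculated from absorbance.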

[1] = DPPH radical scavenging assay
Procedure, shortened: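 Test compound dilutions of 62.50–1000 µg/mL; 0.1 mL of each added to 3.0 mL DPPH in methanol. Incubated 30 min, then absorbance read at 517 nm. % scavenging = [(A0–A1)/A0]×100, where A0 is control and A1 is test absorbance. Ascorbic acid as reference.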

[2] = biological target: butyrylcholinesterase (BChE) (Equus caballus, UniProt P81908); assay: Butyrylcholinesterase inhibitory assay; format: biochemical, equine; conditions: for inhibition at 62.5 µg/mL: read-out: Butyrylcholinesterase (BChE) Percent Inhibition (Mean±SEM), 62.5 μg/mL; for inhibition at 125 µg/mL: read-out: Butyrylcholinesterase (BChE) Percent Inhibition (Mean±SEM), 125 μg/mL; for inhibition at 250 µg/mL: read-out: Butyrylcholinesterase (BChE) Percent Inhibition (Mean±SEM), 250 μg/mL; for inhibition at 1000 µg/mL: read-out: Butyrylcholinesterase (BChE) Percent Inhibition (Mean±SEM), 1000 μg/mL
butyrylcholinesterase (BChE), sequence (P81908 whole entry): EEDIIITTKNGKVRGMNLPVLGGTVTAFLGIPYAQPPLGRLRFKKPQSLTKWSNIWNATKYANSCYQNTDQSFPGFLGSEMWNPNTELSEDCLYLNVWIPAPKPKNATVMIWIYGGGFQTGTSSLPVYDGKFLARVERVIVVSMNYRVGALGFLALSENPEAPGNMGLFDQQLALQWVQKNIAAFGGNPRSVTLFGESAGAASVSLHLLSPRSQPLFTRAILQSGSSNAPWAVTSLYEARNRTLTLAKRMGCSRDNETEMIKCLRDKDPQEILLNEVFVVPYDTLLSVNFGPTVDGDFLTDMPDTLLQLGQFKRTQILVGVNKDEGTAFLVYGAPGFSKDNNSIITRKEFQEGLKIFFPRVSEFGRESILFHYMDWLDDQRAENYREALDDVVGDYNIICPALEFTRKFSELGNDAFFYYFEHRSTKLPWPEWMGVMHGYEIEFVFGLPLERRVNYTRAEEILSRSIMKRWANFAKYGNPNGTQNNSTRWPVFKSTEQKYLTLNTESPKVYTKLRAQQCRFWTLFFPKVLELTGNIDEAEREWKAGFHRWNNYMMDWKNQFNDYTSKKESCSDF

[3] = biological target: acetylcholinesterase (AChE) (Electrophorus electricus, UniProt O42275); assay: biochemical; parameters: species or system electric eel
acetylcholinesterase (AChE), sequence (O42275 24-633): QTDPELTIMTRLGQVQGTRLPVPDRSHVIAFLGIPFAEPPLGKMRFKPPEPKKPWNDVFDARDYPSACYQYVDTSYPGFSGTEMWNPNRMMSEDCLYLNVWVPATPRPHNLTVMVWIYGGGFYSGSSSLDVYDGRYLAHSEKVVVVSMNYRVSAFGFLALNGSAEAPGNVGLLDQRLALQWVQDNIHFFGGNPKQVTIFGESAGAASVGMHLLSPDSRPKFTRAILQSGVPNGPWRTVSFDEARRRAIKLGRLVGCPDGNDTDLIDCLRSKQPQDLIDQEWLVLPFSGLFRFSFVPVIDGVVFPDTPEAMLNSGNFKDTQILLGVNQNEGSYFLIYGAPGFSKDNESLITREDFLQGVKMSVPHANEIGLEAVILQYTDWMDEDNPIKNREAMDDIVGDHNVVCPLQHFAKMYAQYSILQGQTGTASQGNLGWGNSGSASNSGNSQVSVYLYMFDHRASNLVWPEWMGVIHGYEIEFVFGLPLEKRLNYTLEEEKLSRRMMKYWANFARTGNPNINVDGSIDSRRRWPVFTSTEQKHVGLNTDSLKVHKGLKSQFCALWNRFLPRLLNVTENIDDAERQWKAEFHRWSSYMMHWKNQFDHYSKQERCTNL

WI-38 = assay: MTT assay, normal cell line; format: cell-based; conditions: Homo sapiens, WI-38, WI-38 normal cell line
Procedure, shortened: (§1)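 Cells grown in DMEM with 10% FBS, streptomycin 100 µg/mL and penicillin 100 IU/mL, at 37 °C, 5% CO2. Seeded at 6×10^4 cells/mL (80% confluence) and incubated overnight. Medium replaced with fresh medium holding test compound at 31.25–1000 ppm for 48 h.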

[4] = MTT assay, normal cell line; format: cell-based; conditions: human, WI-38 normal cell line
Procedure, shortened: as §1

Ascaridia galli = assay: Anthelmintic study
Procedure, shortened: (§2)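 P. posthuma (7–9 cm) collected from muddy soil; A. galli taken from domestic chicken intestine. Test compound suspended in distilled water with Tween 80 at 10, 20 and 40 mg. 25 mL per Petri dish, six worms per dish. […] Paralysis and death times recorded.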

MDA-MB-231 = assay: MTT assay; format: cell-based; conditions: Homo sapiens, MDA-MB-231, 48 h
Procedure, shortened: as §1

Pheretima posthuma = assay: Anthelmintic study
Procedure, shortened: as §2

HCT-116 = assay: MTT assay; format: cell-based; conditions: Homo sapiens, HCT-116, 48 h
Procedure, shortened: as §1

NIH/3T3 = assay: MTT assay; format: cell-based; conditions: Mus musculus, NIH3T3, 48 h
Procedure, shortened: as §1

MCF-7 = assay: MTT assay; format: cell-based; conditions: Homo sapiens, MCF7, 48 h
Procedure, shortened: as §1

[5] = 1000 µg/mL, listed as test compound
[6] = 40 mg/mL, listed as test compound
[7] = 40 mg/mL, listed as albendazole

Percent α-glucosidase inhibition (α-glucosidase; 31.25 µg/mL): 59.7±1.7%
Percent α-glucosidase inhibition (α-glucosidase; 62.5 µg/mL): 67.3±2.8%
Percent α-glucosidase inhibition (α-glucosidase; 125 µg/mL): 71.7±1.7%
Percent α-glucosidase inhibition (α-glucosidase; 250 µg/mL): 74.4± 2.3%
Percent α-glucosidase inhibition (α-glucosidase; 500 µg/mL): 81.7±2.6%
Percent α-glucosidase inhibition (α-glucosidase; 1000 µg/mL): 86.7±2.6%
SMILES: C[C@H]1O[C@H](O[C@H]2[C@H](O)[C@@H](O)[C@@H](O[C@H]3[C@H](O)[C@@H](O)C(O)O[C@@H]3CO)O[C@@H]2CO)[C@H](O)[C@@H](O)[C@@H]1N[C@H]1C=C(CO)[C@@H](O)[C@H](O)[C@H]1O (some centres unmarked) [Acarbose, acarbose]

ABTS IC50 value (ABTS anti-radicals study): 18.04 µg/mL
H2O2 IC50 value (H2O2 anti-radicals study): 29.73 µg/mL
DPPH IC50 value [1]: 11.39 µg/mL
SMILES: O=C1O[C@H]([C@@H](O)CO)C(O)=C1O [Ascorbic acid, ascorbic acid, reference compound]
ABTS % Inhibition (Mean±SEM) (ABTS anti-radicals study; 62.5 µg/mL): 59.12±0.34%
ABTS % Inhibition (Mean±SEM) (ABTS anti-radicals study; 125 µg/mL): 64.47±0.49%
ABTS % Inhibition (Mean±SEM) (ABTS anti-radicals study; 250 µg/mL): 69.75±0.14%
ABTS % Inhibition (Mean±SEM) (ABTS anti-radicals study; 500 µg/mL): 76.59±0.30%
ABTS % Inhibition (Mean±SEM) (ABTS anti-radicals study; 1000 µg/mL): 81.85±0.18%
H2O2 % Inhibition (Mean±SEM) (H2O2 anti-radicals study; 62.5 µg/mL): 56.67±1.67%
H2O2 % Inhibition (Mean±SEM) (H2O2 anti-radicals study; 125 µg/mL): 61.33±1.33%
H2O2 % Inhibition (Mean±SEM) (H2O2 anti-radicals study; 250 µg/mL): 68.85±1.85%
H2O2 % Inhibition (Mean±SEM) (H2O2 anti-radicals study; 500 µg/mL): 74.67±0.67%
H2O2 % Inhibition (Mean±SEM) (H2O2 anti-radicals study; 1000 µg/mL): 78.00±1.15%
DPPH % Inhibition (Mean±SEM) ([1]; 62.5 µg/mL): 61.35±0.18%
DPPH % Inhibition (Mean±SEM) ([1]; 125 µg/mL): 66.20±0.15%
DPPH % Inhibition (Mean±SEM) ([1]; 250 µg/mL): 73.42±0.11%
DPPH % Inhibition (Mean±SEM) ([1]; 500 µg/mL): 78.62±0.17%
DPPH % Inhibition (Mean±SEM) ([1]; 1000 µg/mL): 83.53±0.20%

SMILES: COc1ccc2c3c1O[C@H]1C[C@@H](O)C=C[C@@]31CCN(C)C2 [Galanthamine, Galanthamine hydrobromide, reference compound]
inhibition at 62.5 µg/mL [2]: 71.4%
inhibition at 125 µg/mL [2]: 78.6%
inhibition at 250 µg/mL [2]: 82.8%
inhibition at 1000 µg/mL [2]: 95%

SMILES: CCC(C=O)C1CC(=O)N(c2ccccc2)C1=O (centres unmarked) [2-(2,5-dioxo-1-phenylpyrrolidin-3-yl)butanal]
IC50 [2]: 539 µM
Butyrylcholinesterase (BChE) Percent Inhibition (Mean±SEM) ([2]; 1000 µg/mL): 73.4±1.9%
inhibition at 62.5 µg/mL [2]: 36.9%
inhibition at 125 µg/mL [2]: 49.3%
inhibition at 250 µg/mL [2]: 52.7%
inhibition at 500 µg/mL ([2]; read-out: Butyrylcholinesterase (BChE) Percent Inhibition (Mean±SEM), 500 μg/mL): 64.3%
inhibition at 1000 µg/mL [2]: 73.4 ± 1.92%
ABTS IC50 value (ABTS anti-radicals study): 84.36 µg/mL
ABTS % Inhibition (Mean±SEM) (ABTS anti-radicals study; 62.5 µg/mL): 48.08±2.19%
ABTS % Inhibition (Mean±SEM) (ABTS anti-radicals study; 125 µg/mL): 57.22±1.63%
ABTS % Inhibition (Mean±SEM) (ABTS anti-radicals study; 250 µg/mL): 61.28±0.84%
ABTS % Inhibition (Mean±SEM) (ABTS anti-radicals study; 500 µg/mL): 68.35±1.96%
ABTS % Inhibition (Mean±SEM) (ABTS anti-radicals study; 1000 µg/mL): 75.84±1.58%
ABTS % Inhibition (Mean±SEM) (ABTS anti-radicals study; [5]): 72.85±1.17%
ABTS IC50 value (ABTS anti-radicals study; listed as test compound): 139.74 µg/mL
IC50 [3]: 422 µM
Acetylcholinesterase (AChE) Percent Inhibition (Mean±SEM) ([3]; 1000 µg/mL): 71.3±1.9%
inhibition at 62.5 µg/mL ([3]; read-out: Acetylcholinesterase (AChE) Percent Inhibition (Mean±SEM), 62.5 μg/mL): 39.6%
inhibition at 125 µg/mL ([3]; read-out: Acetylcholinesterase (AChE) Percent Inhibition (Mean±SEM), 125 μg/mL): 55.9%
inhibition at 250 µg/mL ([3]; read-out: Acetylcholinesterase (AChE) Percent Inhibition (Mean±SEM), 250 μg/mL): 61.2%
inhibition at 500 µg/mL ([3]; read-out: Acetylcholinesterase (AChE) Percent Inhibition (Mean±SEM), 500 μg/mL): 65.4%
inhibition at 1000 µg/mL ([3]; read-out: Acetylcholinesterase (AChE) Percent Inhibition (Mean±SEM), 1000 μg/mL): 71.3 ± 1.92%
H2O2 IC50 value (H2O2 anti-radicals study): 752.21 µg/mL
H2O2 % Inhibition (Mean±SEM) (H2O2 anti-radicals study; 62.5 µg/mL): 26.08±2.66%
H2O2 % Inhibition (Mean±SEM) (H2O2 anti-radicals study; 125 µg/mL): 31.58±1.40%
H2O2 % Inhibition (Mean±SEM) (H2O2 anti-radicals study; 250 µg/mL): 39.92±2.08%
H2O2 % Inhibition (Mean±SEM) (H2O2 anti-radicals study; 500 µg/mL): 46.08±1.36%
H2O2 % Inhibition (Mean±SEM) (H2O2 anti-radicals study; 1000 µg/mL): 54.82±1.82%
IC50 (WI-38): > 3000 µg/mL
cytotoxicity at 48 h, 1000 ppm [4]: 16%
Ascaridia galli Death Time (Ascaridia galli; 10 mg/mL): 18.42 ± 1.70 min
Ascaridia galli Paralysis Time (Ascaridia galli; 10 mg/mL): 06.54 ± 1.67 min
Ascaridia galli Death Time (Ascaridia galli; 20 mg/mL): 11.36 ± 1.94 min
Ascaridia galli Paralysis Time (Ascaridia galli; 20 mg/mL): 04.82 ± 1.38 min
Ascaridia galli Death Time (Ascaridia galli; 40 mg/mL): 09.39 ± 1.48 min
Ascaridia galli Paralysis Time (Ascaridia galli; 40 mg/mL): 02.19 ± 0.96 min
IC50 (MDA-MB-231): 231 µg/mL (≈ 942 µM)
Pheretima posthuma Death Time (Pheretima posthuma; 10 mg/mL): 23.67 ± 1.52 min
Pheretima posthuma Paralysis Time (Pheretima posthuma; 10 mg/mL): 06.67 ± 1.08 min
Pheretima posthuma Death Time (Pheretima posthuma; 20 mg/mL): 19.23 ± 2.56 min
Pheretima posthuma Paralysis Time (Pheretima posthuma; 20 mg/mL): 05.68 ± 0.34 min
Pheretima posthuma Death Time (Pheretima posthuma; 40 mg/mL): 14.71 ± 1.73 min
Pheretima posthuma Paralysis Time (Pheretima posthuma; 40 mg/mL): 02.48 ± 1.62 min
Pheretima posthuma Death Time (Pheretima posthuma; [6]): 14.71 min
Pheretima posthuma Paralysis Time (Pheretima posthuma; [6]): 2.48 min
IC50 (HCT-116): 78 µg/mL (≈ 318 µM)
DPPH IC50 value [1]: 139.74 µg/mL
DPPH % Inhibition (Mean±SEM) ([1]; 62.5 µg/mL): 33.32±2.04%
DPPH % Inhibition (Mean±SEM) ([1]; 125 µg/mL): 49.01±1.28%
DPPH % Inhibition (Mean±SEM) ([1]; 250 µg/mL): 61.41±2.36%
DPPH % Inhibition (Mean±SEM) ([1]; 500 µg/mL): 71.36±1.92%
DPPH % Inhibition (Mean±SEM) ([1]; 1000 µg/mL): 72.85±1.17%
DPPH % Inhibition (Mean±SEM) [1, 5]: 75.84±1.58%
DPPH IC50 value ([1]; listed as test compound): 84.36 µg/mL
IC50 (NIH/3T3): 181 µg/mL (≈ 738 µM)
IC50 (MCF-7): 277 µg/mL (≈ 1130 µM)

SMILES: CCCSc1ccc2nc(NC(=O)OC)[nH]c2c1 [Alb, Albendazole, reference compound]
Ascaridia galli Death Time (Ascaridia galli; 10 mg/mL): 36.32 ± 1.36 min
Ascaridia galli Paralysis Time (Ascaridia galli; 10 mg/mL): 11.26 ± 2.81 min
Ascaridia galli Death Time (Ascaridia galli; 20 mg/mL): 32.56 ± 1.93 min
Ascaridia galli Paralysis Time (Ascaridia galli; 20 mg/mL): 09.45 ± 1.63 min
Ascaridia galli Death Time (Ascaridia galli; 40 mg/mL): 25.68 ± 3.62 min
Ascaridia galli Paralysis Time (Ascaridia galli; 40 mg/mL): 07.18 ± 1.74 min
Pheretima posthuma Death Time (Pheretima posthuma; 10 mg/mL): 48.70 ± 2.06 min
Pheretima posthuma Paralysis Time (Pheretima posthuma; 10 mg/mL): 09.08 ± 1.56 min
Pheretima posthuma Death Time (Pheretima posthuma; 20 mg/mL): 39.33 ± 1.54 min
Pheretima posthuma Paralysis Time (Pheretima posthuma; 20 mg/mL): 07.24 ± 1.38 min
Pheretima posthuma Death Time (Pheretima posthuma; 40 mg/mL): 28.92 ± 2.68 min
Pheretima posthuma Paralysis Time (Pheretima posthuma; 40 mg/mL): 04.67 ± 0.57 min
Pheretima posthuma Death Time (Pheretima posthuma; [7]): 28.92 min
Pheretima posthuma Paralysis Time (Pheretima posthuma; [7]): 4.67 min
